Data reported in ChEMBL document CHEMBL5653611, “A combination of H2A.Z and H4 acetylation recruits Brd2 to chromatin during transcriptional activation” (PLoS Genet, 2012).
Active and inactive are the calls of the source.

How the values were obtained:
HEK293T = assay: Binding affinity to Brd2-H2A.Z protein-protein interaction in human 293T cells at 200 nM for 2 hrs by Western blotting analysis; assay type: cell-based
Procedure, shortened: (§1)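 293T cells transfected with Flag-H2A.Z or Flag-H2A (for line 5, co-transfected with YFP-Brd2), treated with 200 nM for 2 hrs (DMSO vehicle) before harvest. Read-out by Western blot of input and of Flag IP of MNase-digested mononucleosomes, overnight at 4°C on M2-agarose.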

HEK-293T [1] = assay: Effect on human 293T cells assessed as increase in histone acetylation at 200 nM for 2 hrs by Western blotting analysis; assay type: functional, cell-based; procedure, shortened: as §1
HEK-293T [2] = assay: Effect on human 293T cells expressing YFP-Brd2 assessed as increase in protein immunoprecipitated cells at 200 nM for 2 hrs; assay type: functional, cell-based; procedure, shortened: as §1
LNCaP [3] = assay: Effect on DHT stimulated human LNCaP cells assessed as decrease in histone acetylation at 125 to 250 nM measured for 60 mins by ChIP analysis; assay type: functional, cell-based; conditions: dose 125-250 nM
LNCaP [4] = assay: Effect on human LNCaP cells assessed as decrease in PSA mRNA expression pretreated with compound for 24 hrs followed by androgen stimulation for 24 hrs by RT-qPCR analysis; assay type: functional, cell-based; conditions: dose 125-500 nM
Procedure, shortened: (§2)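 LNCaP cells grown 72 hrs in phenol-red-free RPMI with 5% charcoal-stripped FBS, pretreated with compound, then stimulated with 10 nM DHT (ethanol vehicle for controls). Transcript levels measured by RT-qPCR.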

LNCaP [5] = assay: Inhibition of Brd2-H2A.Z protein-protein interaction in human LNCaP cells at 125 to 250 nM by Western blotting analysis; assay type: cell-based; conditions: dose 125-250 nM
LNCaP [6] = assay: Inhibition of Brd2-PSA protein-protein interaction in DHT stimulated human LNCaP cells at 125 to 250 nM measured for 60 mins by ChIP analysis; assay type: cell-based; conditions: dose 125-250 nM
Procedure, shortened: (§3)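 LNCaP cells held 72 hrs in phenol-red-free RPMI with 5% charcoal-stripped FBS, pretreated with compound, then stimulated with 10 nM DHT (ethanol control). Brd2 occupancy at enhancer and promoter regions measured by ChIP 60 min after stimulation.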

LNCaP [7] = assay: Antiproliferative activity against human LNCaP cells for 24 hrs by MTS assay; assay type: functional, cell-based; conditions: dose 125-500 nM
Procedure, shortened: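 LNCaP cells seeded in 96-well plates and grown 24 hrs, then exposed to a range of concentrations (DMSO vehicle control) for 24 hrs. MTS reagent added and absorbance read at 490 nm.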

LNCaP [8] = assay: Inhibition of Brd2-KLK2 protein-protein interaction in DHT stimulated human LNCaP cells at 125 to 250 nM measured for 60 mins by ChIP analysis; assay type: cell-based; conditions: dose 125-250 nM; procedure, shortened: as §3
LNCaP [9] = assay: Effect on human LNCaP cells assessed as decrease in KLK2 mRNA expression pretreated with compound for 24 hrs followed by androgen stimulation for 24 hrs by RT-qPCR analysis; assay type: functional, cell-based; conditions: dose 125-500 nM; procedure, shortened: as §2

CC(/C=C/C(=O)NO)=C\[C@@H](C)C(=O)c1ccc(N(C)C)cc1
active: Activity (HEK293T) | Activity (HEK-293T [1]) | Activity (HEK-293T [2])

Cc1sc2c(c1C)C(c1ccc(Cl)cc1)=N[C@@H](CC(=O)OC(C)(C)C)c1nnc(C)n1-2
active: Activity (LNCaP [3]) | Activity (LNCaP [4]) Dose-Dependent Effect | inhibition (LNCaP [5]) | inhibition (LNCaP [6]) | Activity (LNCaP [7]) Dose-Dependent Effect | inhibition (LNCaP [8]) | Activity (LNCaP [9]) Dose-Dependent Effect
